In ChEMBL document CHEMBL2069280, “Synthesis and evaluation of sulfonylnitrophenylthiazoles (SNPTs) as thyroid hormone receptor-coactivator interaction inhibitors” (J Med Chem, 2012):

Assay: Permeability of compound by PAMPA at pH 7.4
Type: ADME
Summary of the method: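 Parallel artificial membrane permeation assay at pH 7.4, read as permeability in 10^-6 cm/s. Mean of a single triplicate experiment.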

permeability | Papp (read-out: permeability) | SMILES
791 ×10⁻⁶ cm/s |  | CS(=O)(=O)c1ccc(-c2nc(C(F)(F)F)c(C(=O)N3CCCCC3)s2)cc1[N+](=O)[O-]
1500 ×10⁻⁶ cm/s |  | CN(Cc1ccccc1)C(=O)c1sc(-c2ccc(S(C)(=O)=O)c([N+](=O)[O-])c2)nc1C(F)(F)F
167 ×10⁻⁶ cm/s |  | CS(=O)(=O)c1ccc(C(=O)OCC(=O)NC23CC4CC(CC(C4)C2)C3)cc1[N+](=O)[O-]
949 ×10⁻⁶ cm/s |  | CCc1nc(-c2ccc(S(C)(=O)=O)c([N+](=O)[O-])c2)sc1C(=O)N1CC2(C)CC1CC(C)(C)C2 (centres undefined)
912 ×10⁻⁶ cm/s |  | Cc1nc(-c2ccc(S(C)(=O)=O)c([N+](=O)[O-])c2)sc1C(=O)N1CCC(C)CC1
84 ×10⁻⁶ cm/s |  | CS(=O)(=O)c1ccc(-c2nc(C(F)(F)F)c(C(=O)N3CCc4ccccc4C3)s2)cc1[N+](=O)[O-]

Second part, the compound before the results:

SMILES | permeability | Papp (read-out: permeability)
CN(Cc1cccc(F)c1)C(=O)c1sc(-c2ccc(S(C)(=O)=O)c([N+](=O)[O-])c2)nc1C(F)(F)F | 271 ×10⁻⁶ cm/s | 
Cc1nc(-c2ccc(S(C)(=O)=O)c([N+](=O)[O-])c2)sc1C(=O)N1CCCCC1 | 280 ×10⁻⁶ cm/s | 
CS(=O)(=O)c1ccc(-c2ncc(C(=O)N3CCCCC3)s2)cc1[N+](=O)[O-] | 287 ×10⁻⁶ cm/s | 
CC1CCN(C(=O)c2sc(-c3ccc(S(C)(=O)=O)c([N+](=O)[O-])c3)nc2C(F)(F)F)CC1 |  | 702 ×10⁻⁶ cm/s
CCc1nc(-c2ccc(S(C)(=O)=O)c([N+](=O)[O-])c2)sc1C(=O)N1CCCCC1 | 657 ×10⁻⁶ cm/s | 
CN(Cc1ccccc1F)C(=O)c1sc(-c2ccc(S(C)(=O)=O)c([N+](=O)[O-])c2)nc1C(F)(F)F | 221 ×10⁻⁶ cm/s | 
CS(=O)(=O)c1ccc(-c2nc(-c3ccccc3)c(C(=O)N3CCCCC3)s2)cc1[N+](=O)[O-] | 971 ×10⁻⁶ cm/s | 
CS(=O)(=O)c1ccc(-c2ncc(C(=O)NC34CC5CC(CC(C5)C3)C4)s2)cc1[N+](=O)[O-] | 379 ×10⁻⁶ cm/s | 
CC1Cc2ccccc2N1C(=O)c1sc(-c2ccc(S(C)(=O)=O)c([N+](=O)[O-])c2)nc1C(F)(F)F (centres undefined) | 43 ×10⁻⁶ cm/s | 
CCCN(C(=O)c1csc(-c2ccc(S(C)(=O)=O)c([N+](=O)[O-])c2)n1)c1ccccc1 | 1620 ×10⁻⁶ cm/s | 
CC1(C)CC2CC(C)(CN2C(=O)c2sc(-c3ccc(S(C)(=O)=O)c([N+](=O)[O-])c3)nc2C(F)(F)F)C1 (centres undefined) | 8 ×10⁻⁶ cm/s | 
Cc1nc(-c2ccc(S(C)(=O)=O)c([N+](=O)[O-])c2)sc1C(=O)N1CC2(C)CC1CC(C)(C)C2 (centres undefined) | 1420 ×10⁻⁶ cm/s | 
CN(Cc1cccc(F)c1)C(=O)c1cnc(-c2ccc(S(C)(=O)=O)c([N+](=O)[O-])c2)s1 | 1030 ×10⁻⁶ cm/s | 
